Experimental data from ChEMBL document CHEMBL1165950, “Design and synthesis of new potent anticancer pyrazoles with high FLT3 kinase inhibitory selectivity” (Bioorg Med Chem, 2010).

Columns and labels:
Type in all cases: functional
[1] = Cytotoxicity against human Hs 578T cells assessed as cell growth at 10 uM; conditions: read-out: Activity
Procedure, shortened: (§1)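 Single-dose NCI-60 screen at 10 µM. Cells were grown in RPMI 1640 with 5% FBS and 2 mM L-glutamine, then treated for 48 h at 37 °C. Protein was measured by SRB staining with absorbance at 515 nm. Percentage growth was recorded, and inhibition percentage was calculated as 100 minus growth percentage.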

SK-MEL-28 = test: Cytotoxicity against human SK-MEL-28 cells assessed as cell growth at 10 uM; conditions: read-out: Activity
Procedure, shortened: (§2)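 NCI-60 screen: cells grown in RPMI 1640 with 5% FBS and 2 mM L-glutamine, plated at 5000–40,000 cells/well according to doubling time, and preincubated 24 h at 37 °C, 5% CO2. The single 10 µM dose (DMSO stock) was added, then incubated 48 h. Cells were TCA-fixed and stained with 0.4% SRB, read at 515 nm, and growth % calculated against time-zero and control plates.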

U-251 = test: Growth inhibition of human U251 cells after 48 hrs by sulforhodamine B assay; conditions: U-251, 48 h
Procedure, shortened: (§3)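 NCI 60-cell screen, five-dose mode. Cells grown in RPMI 1640 with 5% FBS and 2 mM L-glutamine and plated at 5000-40,000 cells/well according to doubling time. After 24 h preincubation, a Tz plate was TCA-fixed. Five concentrations (10-fold or 1/2 log dilutions) were applied for 48 h at 37 °C. SRB staining read at 515 nm. IC50 taken from [(Ti-Tz)/(C-Tz)]×100 = 50.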

[2] = Cytotoxicity against human Hs 578T cells assessed as cell growth at 10 uM after 48 hrs by sulforhodamine B assay; conditions: read-out: Activity
EKVX = test: Cytotoxicity against human EKVX cells assessed as cell growth at 10 uM; conditions: read-out: Activity; procedure, shortened: as §1
MDA-MB-468 = test: Cytotoxicity against human MDA-MB-468 cells assessed as cell growth at 10 uM after 48 hrs by sulforhodamine B assay; conditions: MDA-MB-468, 48 h, read-out: Activity
HT-29 = test: Cytotoxicity against human HT-29 cells assessed as cell growth at 10 uM after 48 hrs by sulforhodamine B assay; conditions: HT-29, 48 h, read-out: Activity
SK-OV-3 [3] = test: Cytotoxicity against human SKOV3 cells assessed as cell growth at 1 uM after 48 hrs by sulforhodamine B assay; conditions: SK-OV-3, 48 h, read-out: Activity
SK-OV-3 [4] = test: Cytotoxicity against human SKOV3 cells assessed as cell growth at 10 uM after 48 hrs by sulforhodamine B assay; conditions: SK-OV-3, 48 h, read-out: Activity
NCI-H522 = test: Cytotoxicity against human NCI-H522 cells assessed as cell growth at 10 uM after 48 hrs by sulforhodamine B assay; conditions: NCI-H522, 48 h, read-out: Activity
SN12C = test: Cytotoxicity against human SN12C cells assessed as cell growth at 0.01 uM after 48 hrs by sulforhodamine B assay; conditions: read-out: Activity
SK-OV-3 [5] = test: Cytotoxicity against human SKOV3 cells assessed as cell growth at 10 uM; conditions: read-out: Activity; procedure, shortened: as §2
NCI-H322M = test: Cytotoxicity against human NCI-H322M cells assessed as cell growth at 100 nM after 48 hrs by sulforhodamine B assay; conditions: read-out: Activity
OVCAR-3 [6] = test: Growth inhibition of human OVCAR-3 cells after 48 hrs by sulforhodamine B assay; conditions: OVCAR-3, 48 h; procedure, shortened: as §3
HCT-15 [7] = test: Cytotoxicity against human HCT15 cells assessed as cell growth at 0.01 uM after 48 hrs by sulforhodamine B assay; conditions: HCT-15, 48 h, read-out: Activity
HOP-92 = test: Cytotoxicity against human HOP92 cells assessed as cell growth at 100 nM after 48 hrs by sulforhodamine B assay; conditions: HOP-92, 48 h, read-out: Activity
Malme-3M = test: Growth inhibition of human MALME-3M cells after 48 hrs by sulforhodamine B assay; procedure, shortened: as §3
NCI-H460 = test: Cytotoxicity against human NCI-H460 cells assessed as cell growth at 10 uM; conditions: read-out: Activity; procedure, shortened: as §2
SK-OV-3 [8] = test: Cytotoxicity against human SKOV3 cells assessed as cell growth at 0.001 uM after 48 hrs by sulforhodamine B assay; conditions: SK-OV-3, 48 h, read-out: Activity
IGROV-1 = test: Growth inhibition of human IGROV1 cells after 48 hrs by sulforhodamine B assay; conditions: IGROV-1, 48 h; procedure, shortened: as §3
A549 = test: Cytotoxicity against human A549 cells assessed as cell growth at 100 nM after 48 hrs by sulforhodamine B assay; conditions: A549, 48 h, read-out: Activity
Procedure, shortened: (§4)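 NCI-60 five-dose screen. Cells were grown in RPMI 1640 with 5% FBS and 2 mM L-glutamine, plated at 5000–40,000 cells/well and preincubated for 24 h. Time-zero plates were TCA-fixed. DMSO-solubilized drug was added at five concentrations (10-fold or ½-log serial dilutions) for 48 h at 37 °C, 5% CO2. Cells were TCA-fixed, stained with 0.4% SRB and read at 515 nm. Percent growth used time-zero, control and test absorbances.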

A498 = test: Cytotoxicity against human A498 cells assessed as cell growth at 100 nM after 48 hrs by sulforhodamine B assay; conditions: A498, 48 h, read-out: Activity; procedure, shortened: as §4
SR = test: Cytotoxicity against human SR cells assessed as cell growth at 10 uM after 48 hrs by sulforhodamine B assay; conditions: read-out: Activity
SF-539 = test: Cytotoxicity against human SF539 cells assessed as cell growth at 0.001 uM after 48 hrs by sulforhodamine B assay; conditions: SF-539, 48 h, read-out: Activity
OVCAR-3 [9] = test: Cytotoxicity against human OVCAR-3 cells assessed as cell growth at 10 uM after 48 hrs by sulforhodamine B assay; conditions: OVCAR-3, 48 h, read-out: Activity
MDA-MB-435 = test: Cytotoxicity against human MDA-MB-435 cells assessed as cell growth at 100 nM after 48 hrs by sulforhodamine B assay; conditions: MDA-MB-435, 48 h, read-out: Activity
HCT-15 [10] = test: Cytotoxicity against human HCT15 cells assessed as cell growth at 10 uM after 48 hrs by sulforhodamine B assay; conditions: HCT-15, 48 h, read-out: Activity
ACHN = test: Cytotoxicity against human ACHN cells assessed as cell growth at 10 uM; conditions: read-out: Activity; procedure, shortened: as §1
SW-620 = test: Cytotoxicity against human SW620 cells assessed as cell growth at 10 uM after 48 hrs by sulforhodamine B assay; conditions: SW-620, 48 h, read-out: Activity
HCT-15 [11] = test: Cytotoxicity against human HCT15 cells assessed as cell growth at 0.001 uM after 48 hrs by sulforhodamine B assay; conditions: HCT-15, 48 h, read-out: Activity
SF-268 = test: Cytotoxicity against human SF268 cells assessed as cell growth at 100 nM after 48 hrs by sulforhodamine B assay; conditions: SF-268, 48 h, read-out: Activity
COLO 205 = test: Cytotoxicity against human COLO205 cells assessed as cell growth at 1 uM after 48 hrs by sulforhodamine B assay; conditions: COLO 205, 48 h, read-out: Activity; procedure, shortened: as §4
[12] = read-out: LC50 (the source's name)

COc1cc(C)cc(-c2c(-c3ccnc(-c4ccc(C(C)=O)cc4)c3)cnn2CC#N)c1
growth at 10 µM [1]: 88.5% | growth at 10 µM (SK-MEL-28): 62% | GI50 (U-251): 2.89 µM | TGI (U-251): > 100 µM | CC50 (U-251; [12]): > 100 µM | growth at 10 µM [2]: -27% | growth at 10 µM (EKVX): 98.6% | growth at 10 µM (MDA-MB-468): -55% | growth at 10 µM (HT-29): 6% | growth at 1 µM (SK-OV-3 [3]): 19% | growth at 10 µM (SK-OV-3 [4]): 27% | growth at 10 µM (NCI-H522): -10% | growth at 0.01 µM (SN12C): 93% | growth at 10 µM (SK-OV-3 [5]): 97.8% | growth at 0.1 µM (NCI-H322M): 100% | GI50 (OVCAR-3 [6]): 2.61 µM | TGI (OVCAR-3 [6]): 8.05 µM | CC50 (OVCAR-3 [6]; [12]): > 100 µM | growth at 0.01 µM (HCT-15 [7]): 95% | growth at 0.1 µM (HOP-92): 61% | GI50 (Malme-3M): 5.82 µM | TGI (Malme-3M): > 100 µM | CC50 (Malme-3M; [12]): > 100 µM | growth at 10 µM (NCI-H460): 104% | growth at 0.001 µM (SK-OV-3 [8]): 86% | GI50 (IGROV-1): 3.57 µM | TGI (IGROV-1): > 100 µM | CC50 (IGROV-1; [12]): > 100 µM | growth at 0.1 µM (A549): 83% | growth at 0.1 µM (A498): 65% | growth at 10 µM (SR): 28% | growth at 0.001 µM (SF-539): 92% | growth at 10 µM (OVCAR-3 [9]): -17% | growth at 0.1 µM (MDA-MB-435): 63% | growth at 10 µM (HCT-15 [10]): 12% | growth at 10 µM (ACHN): 70% | growth at 10 µM (SW-620): 14% | growth at 0.001 µM (HCT-15 [11]): 94% | growth at 0.1 µM (SF-268): 85% | growth at 1 µM (COLO 205): -78%
